Data as given in ChEMBL document CHEMBL1275368, “Synthesis and evaluation of pyrazolone compounds as SARS-coronavirus 3C-like protease inhibitors” (Bioorg Med Chem, 2010).
Activity calls are given as the source filed them. The rule behind the calls is not given here.

Tests used:
Genome polyprotein = Genome polyprotein (Coxsackievirus B3 (strain Nancy), UniProt P03313); assay: Inhibition of coxsackievirus B3 3C protease by fluorescence plate reader analysis
[1] = target: Replicase polyprotein 1ab (Severe acute respiratory syndrome-related coronavirus, UniProt P0C6X7); assay: Inhibition of SARS coronavirus 3C-like protease by fluorescence plate reader analysis
HEK293 = assay: Cytotoxicity against HEK293 cells at 200 uM after 24 hrs by MTT assay; assay type: cell-based; conditions: human, hek293, 24 h
Summary of the method: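 HEK293 cells seeded at 2×10^5/ml in MEM with 10% FBS at 37 °C and 5% CO2. At 70% confluence, cells were exposed to compound for 24 h. MTT was then added for 4 h at 37 °C. Formazan was dissolved in DMSO after medium removal, and OD at 540 nm was read as cell viability.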

[2] = target: Replicase polyprotein 1ab (Severe acute respiratory syndrome-related coronavirus) (UniProt P0C6X7); assay: Inhibition of SARS coronavirus 3C-like protease at 50 uM by fluorescence plate reader analysis
Summary of the method: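 Stored recombinant SARS-CoV 3CLpro at –70 °C in Tris/NaCl/EDTA/β-ME/DTT buffer. Screened compounds at 50 μM; those inhibiting >50% went on to the follow-up run.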

[3] = target: Genome polyprotein (Coxsackievirus B3 (strain Nancy)) (UniProt P03313); assay: Inhibition of coxsackievirus B3 3C protease at 50 uM by fluorescence plate reader analysis
Chain of Genome polyprotein (Coxsackievirus B3 (strain Nancy)) (P03313 whole entry): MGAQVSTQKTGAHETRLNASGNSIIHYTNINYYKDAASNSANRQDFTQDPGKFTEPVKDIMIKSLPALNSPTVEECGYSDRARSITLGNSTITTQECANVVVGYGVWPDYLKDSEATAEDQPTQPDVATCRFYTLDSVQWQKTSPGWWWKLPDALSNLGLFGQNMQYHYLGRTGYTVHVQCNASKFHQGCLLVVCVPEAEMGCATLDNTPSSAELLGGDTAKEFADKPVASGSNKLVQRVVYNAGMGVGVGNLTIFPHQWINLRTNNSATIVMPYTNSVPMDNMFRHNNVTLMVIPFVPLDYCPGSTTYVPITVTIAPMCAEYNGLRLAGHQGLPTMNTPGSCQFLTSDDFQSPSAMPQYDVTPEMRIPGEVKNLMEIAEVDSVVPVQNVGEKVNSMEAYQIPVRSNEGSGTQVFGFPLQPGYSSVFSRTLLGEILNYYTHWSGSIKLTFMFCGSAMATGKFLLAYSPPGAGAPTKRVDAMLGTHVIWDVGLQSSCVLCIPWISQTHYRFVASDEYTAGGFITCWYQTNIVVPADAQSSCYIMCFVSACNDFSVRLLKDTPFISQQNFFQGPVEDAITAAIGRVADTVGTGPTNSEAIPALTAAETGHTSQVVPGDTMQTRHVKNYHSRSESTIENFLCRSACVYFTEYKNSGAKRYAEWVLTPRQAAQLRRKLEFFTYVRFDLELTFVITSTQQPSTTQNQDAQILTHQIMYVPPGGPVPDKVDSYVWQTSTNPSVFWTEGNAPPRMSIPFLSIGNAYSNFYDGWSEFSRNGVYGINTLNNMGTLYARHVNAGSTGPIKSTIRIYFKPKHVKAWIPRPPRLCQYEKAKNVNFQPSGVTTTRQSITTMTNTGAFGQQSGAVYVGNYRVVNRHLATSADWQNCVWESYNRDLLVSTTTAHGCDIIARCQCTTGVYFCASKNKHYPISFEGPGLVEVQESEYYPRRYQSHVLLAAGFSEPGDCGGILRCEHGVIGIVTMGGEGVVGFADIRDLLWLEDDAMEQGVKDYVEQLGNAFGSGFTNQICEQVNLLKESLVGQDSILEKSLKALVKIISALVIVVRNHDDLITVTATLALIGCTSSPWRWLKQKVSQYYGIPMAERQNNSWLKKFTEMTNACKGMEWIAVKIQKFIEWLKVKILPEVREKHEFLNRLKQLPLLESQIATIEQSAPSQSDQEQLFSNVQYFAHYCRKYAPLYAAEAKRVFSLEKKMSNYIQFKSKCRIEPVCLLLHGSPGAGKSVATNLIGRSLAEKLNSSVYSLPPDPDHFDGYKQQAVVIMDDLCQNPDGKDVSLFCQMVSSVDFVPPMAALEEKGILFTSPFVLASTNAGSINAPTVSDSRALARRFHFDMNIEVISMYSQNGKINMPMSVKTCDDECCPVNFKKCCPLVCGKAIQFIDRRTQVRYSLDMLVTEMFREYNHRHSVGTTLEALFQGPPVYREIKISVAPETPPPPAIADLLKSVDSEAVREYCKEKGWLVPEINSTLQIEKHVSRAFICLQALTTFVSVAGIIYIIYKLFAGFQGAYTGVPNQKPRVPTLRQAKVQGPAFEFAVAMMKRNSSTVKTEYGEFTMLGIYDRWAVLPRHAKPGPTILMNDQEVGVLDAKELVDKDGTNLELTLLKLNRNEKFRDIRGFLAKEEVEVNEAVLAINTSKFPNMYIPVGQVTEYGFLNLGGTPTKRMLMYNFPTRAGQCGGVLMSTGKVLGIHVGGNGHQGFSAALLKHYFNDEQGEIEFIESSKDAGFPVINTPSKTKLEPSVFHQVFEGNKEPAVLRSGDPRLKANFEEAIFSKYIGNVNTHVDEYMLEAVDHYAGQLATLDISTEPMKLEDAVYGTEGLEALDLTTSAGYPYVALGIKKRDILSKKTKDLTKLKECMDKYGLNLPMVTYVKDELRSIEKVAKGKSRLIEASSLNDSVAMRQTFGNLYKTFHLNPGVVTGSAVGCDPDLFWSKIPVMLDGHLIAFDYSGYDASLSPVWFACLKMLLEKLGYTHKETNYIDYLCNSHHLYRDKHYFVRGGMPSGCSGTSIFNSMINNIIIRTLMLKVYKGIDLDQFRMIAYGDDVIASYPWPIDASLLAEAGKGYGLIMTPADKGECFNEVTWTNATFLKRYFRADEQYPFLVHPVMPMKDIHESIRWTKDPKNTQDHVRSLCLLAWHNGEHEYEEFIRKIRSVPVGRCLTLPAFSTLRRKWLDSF

Chain of Genome polyprotein (P03313 1541-1723 limits assumed): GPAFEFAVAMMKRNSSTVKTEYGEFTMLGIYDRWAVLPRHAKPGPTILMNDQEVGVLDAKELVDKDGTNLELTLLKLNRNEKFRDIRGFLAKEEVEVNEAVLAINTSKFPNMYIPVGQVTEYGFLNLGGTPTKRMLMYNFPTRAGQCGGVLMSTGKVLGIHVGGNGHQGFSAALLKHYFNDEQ

SMILES | IC50 (Genome polyprotein) [µM] | IC50 [1] [µM] | Activity (HEK293) | inhibition [2] | inhibition [3]
N#Cc1ccc(N2N=C(c3ccccc3)/C(=C/c3ccc(C(=O)O)cc3)C2=O)cc1 | 20.8 | 5.5 | Non-toxic | – | –
O=C(O)c1ccc(/C=C2\C(=O)N(c3cccc([N+](=O)[O-])c3)N=C2c2ccccc2)cc1 | 9.6 | 8.4 | Non-toxic | – | –
O=C1/C(=C\c2ccc(O)cc2)C(c2ccccc2)=NN1c1ccc(Cl)cc1 | – | – | Non-toxic | inactive | inactive
O=C(O)c1ccc(/C=C2\C(=O)N(c3ccc(Cl)c(Cl)c3)N=C2c2ccccc2)cc1 | 126 | 24.3 | Non-toxic | – | –
O=C1/C(=C\c2cccc([N+](=O)[O-])c2)C(c2ccccc2)=NN1c1ccccc1 | – | – | Non-toxic | inactive | inactive
CC(=O)Nc1ccc(/C=C2\C(=O)N(c3ccccc3)N=C2c2ccccc2)cc1 | – | – | Non-toxic | inactive | inactive
O=C1/C(=C\c2ccccc2)C(c2ccccc2)=NN1c1ccc(Cl)cc1 | – | – | Non-toxic | inactive | inactive
COc1ccc(/C=C2\C(=O)N(c3ccc(Cl)cc3)N=C2c2ccccc2)cc1 | – | – | Non-toxic | inactive | inactive
O=C(O)c1ccc(/C=C2\C(=O)N(c3ccc(OC(F)(F)F)cc3)N=C2c2ccccc2)cc1 | 98.8 | 42 | Non-toxic | – | –
COc1cccc(/C=C2\C(=O)N(c3ccccc3)N=C2c2ccccc2)c1 | – | – | Non-toxic | inactive | inactive
O=C1/C(=C\c2ccccc2)C(c2ccccc2)=NN1c1ccccc1 | – | – | Non-toxic | inactive | inactive
CC(C)c1ccc(N2N=C(c3ccccc3)/C(=C/c3ccc(C(=O)O)cc3)C2=O)cc1 | – | – | Non-toxic | inactive | inactive
CN(C)c1ccc(/C=C2\C(=O)N(c3ccccc3)N=C2c2ccccc2)cc1 | – | – | Non-toxic | inactive | inactive
O=C(O)c1ccc(/C=C2\C(=O)N(c3ccccc3)N=C2c2ccccc2)cc1 | 51.1 | 18 | Non-toxic | – | –
COc1ccc(N2N=C(c3ccccc3)/C(=C/c3ccc(C(=O)O)cc3)C2=O)cc1 | 16.6 | 12 | Non-toxic | – | –
O=C1/C(=C\c2ccc(Cl)cc2)C(c2ccccc2)=NN1c1ccc(Cl)cc1 | – | – | Non-toxic | inactive | inactive
O=C(O)c1ccc(/C=C2\C(=O)N(c3ccc(F)cc3)N=C2c2ccccc2)cc1 | 22.4 | 6.8 | Non-toxic | – | –
CC(C)(C)c1ccc(N2N=C(c3ccccc3)/C(=C/c3ccc(C(=O)O)cc3)C2=O)cc1 | – | – | Non-toxic | inactive | inactive
CC(=O)Nc1ccc(/C=C2\C(=O)N(c3ccc(Cl)cc3)N=C2c2ccccc2)cc1 | – | – | Non-toxic | inactive | inactive
O=C(O)c1ccc(/C=C2\C(=O)N(c3cccc(Cl)c3)N=C2c2ccccc2)cc1 | 17.3 | 10.8 | Non-toxic | – | –
O=C(O)c1ccc(/C=C2\C(=O)N(c3ccc(Cl)cc3)N=C2c2ccccc2)cc1 | 25 | 13.9 | Non-toxic | – | –
